Shown are actives, neighbours in structure and some others; about 2.2% of the full set was active somewhere.
Neddyl block: blocks human cullin neddylation. P61081+Q13564. TR-FRET cullin neddylation, biochemical. inhibition, % at 25 µM. 360,000 tested, 0.58% active; in the data active means inhibition above about 36%
PfM18AAP inh: PfM18AAP enzyme inhibition | recombinant PfM18AAP, H-Glu-NHMec fluorogenic cleavage | inhibition, % at 7.35 µM | 290,000 tested, 1.2% active;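 active means inhibition above the campaign mean inhibition over all tested compounds plus 3 SD, cut at about 28% in these data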;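 further: 0% = plate median of test compound wells and 100% = 2 mM ZnCl2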
HKDC1 inhibitor: HKDC1 (human) hexokinase inhibition; recombinant HKDC1, G6PDH/diaphorase resazurin coupled fluorescence; 340,000 tested, 0.16% active; inhibition, % at 20 µM; AID 493160; Q2TB90;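 active means inhibition above about 35% when tested at 20 µM, limit read from the data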;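 further: plate controls were DMSO wells with enzyme for no effect and DMSO wells lacking enzyme for full effect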
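Assay system: recombinant HKDC1 hexokinase; detection: coupled resazurin fluorescence, excitation 525 nm, emission 613 nm; benchmarks: DMSO-plus-enzyme-mix negative control, buffer-substituted positive control; compound dosing: single 20 µM dose; schedule: 90 min at room temperature in dark; also added: glucose plus 1 mM ATP as hexokinase substrates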
PfG6PD inh: PfG6PD (Plasmodium falciparum) enzyme inhibition; PfGluPho enzyme, NADPH resazurin-diaphorase fluorescence; inhibition, % at 20 µM; 350,000 tested, 0.78% active; AID 504690;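 active means inhibition reaching at least a set limit at 20 µM in the primary screen, cut at about 59% in these data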;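 further: 0% = DMSO wells with substrate and 100% = DMSO wells lacking glucose-6-phosphate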
PfG6PD confirm: confirmation of Plasmodium falciparum G6PD inhibitors. AID 504753. recombinant PfGluPho, NADPH-diaphorase-resazurin fluorescence. inhibition, % at 20 µM. shares compounds with PfG6PD inh. 2,400 tested, 34% active;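 active means inhibition of at least 50% at 20 µM in any single replicate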;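 further: 0% = DMSO with substrate and 100% = DMSO lacking glucose-6-phosphate substrate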
Diaph ctr 10uM: counter-screen for P. falciparum G6PD inhibitors: diaphorase inhibitors, oxidizers. diaphorase-coupled resazurin reduction, fluorescence, NADPH 10 uM. AID 504862. inhibition, % at 20 µM. shares compounds with PfG6PD inh. 820 tested, 39% active;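 active means average inhibition reaching 50% or more with the compound at 20 µM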;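 further: resorufin red fluorescence formed as diaphorase reduces resazurin using NADPH; 0% = DMSO with enzyme and 100% = DMSO without enzyme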
Diaphorase 30uM: diaphorase inhibition or oxidation at 30 uM NADPH; shares compounds with PfG6PD inh; Diaphorase/resazurin coupled assay, resorufin fluorescence; inhibition, % at 20 µM; 820 tested, 29% active;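 active means inhibition averaging 50% or more, tested at 20 µM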;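 further: 0% = DMSO with enzyme and 100% = DMSO wells lacking diaphorase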
* = called active by the depositor; · = no result shown.

SMILES | Neddyl block | PfM18AAP inh | HKDC1 inhibitor | PfG6PD inh | PfG6PD confirm | others
O=c1ccc2ccc(OCc3ccccc3)cc2o1 | 32.8 | 2.3 | -0.6 | -7.5 | ·
C=CCNC(=O)N[C@@H](Cc1ccccc1)C(=O)OC | -3.7 | 5.1 | -6.5 | -4.5 | ·
c1ccc(-n2cc(CN3CCCC(CN4CCCC4)C3)c(-c3ccc4c(c3)OCO4)n2)cc1 (stereo not given) | -6.9 | -6.0 | -6.0 | 5.8 | ·
O=C(CN1C(=O)c2cccnc2Oc2ccc(Cl)cc21)NC1CCCCC1 | 4.1 | -4.7 | -6.5 | -10.8 | ·
Cc1c(C(=O)c2ccc(F)cc2F)c2ccccn2c1CCC#N | 20.0 | 29.8* | 20.1 | 94.5* | 17.1
CCc1ccn2cc(-c3ccc4c(c3)OCO4)nc2c1 | · | 2.2 | -0.2 | 64.9* | 23.4
Cc1ccc(-c2c(C(=O)N/N=C/c3cccc(Cl)c3)nnn2-c2nonc2N)cc1 | 0.8 | 2.9 | 2.5 | 144.8* | 110.3* | Diaph ctr 10uM=99.3*;Diaphorase 30uM=83.6*
CCc1nnc(N/N=C/c2ccc(O)c(OC)c2)n1N | 2.8 | -1.2 | 3.5 | 71.7* | 24.0
Nc1c(O)cccc1C(=O)O | · | · | 21.0 | 107.6* | 80.4* | Diaph ctr 10uM=0.0;Diaphorase 30uM=0.3
CCCCCn1c(=O)[nH]c2cc(C(=O)NCCc3ccc(OC)c(OC)c3)ccc2c1=O | 19.8 | -19.3 | -3.2 | -6.4 | ·
CCOC(=O)c1cnc2ccc(OCC)cc2c1NCc1ccccc1 | · | 6.6 | 1.2 | 65.8* | -7.3
CC(Nc1ccc(Br)cc1)C(=O)Nc1cccc(S(=O)(=O)N2CCOCC2)c1 (stereo not given) | -2.0 | · | -1.3 | 14.6 | ·
CCN(CC)c1ccc(C=Nc2ccccc2C)c(O)c1 | -4.8 | 10.0 | 1.8 | 59.2* | 28.2
NC(=S)NNc1cc(Cl)cc(Cl)c1 | 3.9 | 9.9 | -2.7 | 71.0* | 13.8
CN(C(=O)CCS(=O)(=O)c1cc2c(cc1Cl)NC(=O)CO2)C1CCCCC1 | 1.5 | 4.4 | 2.5 | -13.7 | ·
Cc1c(CN2CCC(n3nccc3NC(=O)C3CC3)CC2)[nH]c2ccccc12 | 8.8 | 3.3 | -4.4 | 0.5 | ·
C#CCOCCOCCOCCNc1nc(N2CCN(C(=O)[C@H](CCCCN)n3cc([C@@H](N)C(C)CC)nn3)CC2)nc(N2CCN(C(=O)[C@H](Cc3cc4ccccc4[nH]3)n3cc([C@@H](N)C(C)CC)nn3)CC2)n1 (stereo not given in full) | -30.3 | · | 6.9 | 61.2* | 37.5
Clc1cccc(Nc2ncnc3c2cnn3-c2ccccc2)c1 | · | · | -1.2 | 83.4* | -8.8
Cc1ccc(-c2c(C(=O)N/N=C/c3cccs3)nnn2-c2nonc2N)cc1 | -8.9 | 0.3 | 2.9 | 80.7* | 69.4* | Diaph ctr 10uM=61.1*;Diaphorase 30uM=48.4
N#C/C(=C/c1ccc(N2CCCCCC2)o1)c1ccc(F)cc1 | -6.2 | -3.6 | 2.7 | 45.3 | ·
O=C(CCc1ccc(S(=O)(=O)N2CCOCC2)cc1)N/N=C/c1ccc(O)c(O)c1O | -17.4 | 11.6 | 22.9 | 67.8* | 60.4* | Diaph ctr 10uM=33.2;Diaphorase 30uM=42.6
Cc1ccc(-c2nc3ccccc3[nH]2)cn1 | 28.8 | -14.3 | 2.8 | 35.1 | ·
COc1ccc(O)c(/C=c2/sc3nc4cc(C)c(C)cc4n3c2=O)c1 | -238.4 | 6.6 | 6.3 | 68.4* | 32.6
COc1ccc(Cl)cc1NC(=O)CN(C)C(=O)Cc1ccc2c(c1)CCC2 | -1.9 | -14.1 | 4.3 | 84.4* | 56.6* | Diaph ctr 10uM=53.1*;Diaphorase 30uM=51.6*
O=C(c1ccc(-c2cccc(Cl)c2Cl)o1)N1CCOCC1 | -19.6 | 5.1 | -4.8 | -0.8 | ·
Cc1cc(C)cc(NC(=O)c2ccc(N3C(=O)C4CCCCC4C3=O)cc2)c1 (stereo not given) | 0.2 | 6.4 | 7.2 | -25.8 | ·
